Consider 167 variants from the RNAGym collection of RNA variant scans (doi:10.1126/science.aae0568).

The chains are these.
B1: tRNA (parent)
chain: GUUCCGUUGGCGUAAUGGUAACGCGUCUCCCUCCUAAGGAGAAGACUGCGGGUUCGAGUCCCGUACGGAACG

Variants at the floor of the assay were thinned out.

The data set covers variants of B1. Briefly: yeast fitness relative to wild type (ratio to wild type); higher = fitter; tRNA-Arg(CCU), competitive growth, 37 C, YPD. The essentials: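 Changes in genotype frequencies gave Darwinian fitness relative to wild type. Frequencies were read by 100-nucleotide paired-end sequencing of gene amplicons before and after pooled Saccharomyces cerevisiae strains, carrying tRNA-Arg(CCU) gene variants at the native locus, were competed in YPD at 37°C for 24 hours in six replicates. A genotype was kept only with ≥ 100 starting reads, and estimates < 0.5 were set to 0.5.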
With C22A C24G A43G, the yeast fitness is ≤ 0.5.
The value for C22G A42G U59A G68C was ≤ 0.5; that for C22G C24A C55A was ≤ 0.5; that for C22A C30A C31U G68C was ≤ 0.5.
Regarding C22A A43U C60A, the yeast fitness is ≤ 0.5.
Regarding C22G C27G C31G C61G, the yeast fitness was 0.575.
With A21U G56A G67A, the yeast fitness is ≤ 0.5.
The same measure for C22A C33G A43C A69C: ≤ 0.5; for C22G C24U C31U A40U U59A C61A: ≤ 0.5.
The same measure for C22A G25A G48A C61G: ≤ 0.5.
The same measure for C22A U47C C55G: 0.536; for C22A C34U U35G C61U: ≤ 0.5; for C22G C27A C49U C55U G58U: ≤ 0.5.
With C22A U28C, the yeast fitness worked out at 0.852.
The value for C22A U28G was 0.625; that for A21U U26A U54A G63C A65C was 0.554.
The value for A21U U59A A70U was 0.532; that for C22A U47A G48A A70G was ≤ 0.5.
In the case of C22A C31A, the yeast fitness was 0.789.
The value for A21U G58A was 0.721.
Take A21U U35A A65C: the yeast fitness is ≤ 0.5.
The same measure for A21U U59A A69C: ≤ 0.5; for C22G C27G A43U A45C U54A: ≤ 0.5.
As for C22G A40U U54A, the yeast fitness was ≤ 0.5.
The same measure for A21U U28G: 0.659.
As for C22A U28G C49A C61A, the yeast fitness is ≤ 0.5.
Consider C22A C31G C46A C49U, for which the yeast fitness was ≤ 0.5.
The value for C22G C27A C46U was 0.539; that for C22A U28G C31G A42U G58C was ≤ 0.5.
With C22G A37C A45U G67A, the yeast fitness stood at 0.581.
The same measure for C22A G23C G67U: ≤ 0.5.
For C22A C33A C60A, the yeast fitness was found to be 0.642.
Consider C22A G23C U32G C66G, for which the yeast fitness was ≤ 0.5.
The value for C22A C33A A36U G48A C62G was 0.524.
C22A G23A C33U C34G C55U: the yeast fitness was ≤ 0.5.
For C22G C27G G39A U64C, the yeast fitness turned out to be 0.604.
In the case of C22A G25A C27U A43C G44A, the yeast fitness was ≤ 0.5.
The value for C22G C30A A42C G58A was ≤ 0.5.
The same measure for C22A C33G C60A C66G: ≤ 0.5; for C22A U32G A37U: ≤ 0.5.
For C22G C24U C29U C33U A37C G52A C66U, the yeast fitness is ≤ 0.5.
Regarding A21U U64G, the yeast fitness came to 0.709.
C22A G23A C33U C34G C60A: the yeast fitness is ≤ 0.5.
The same measure for C22A C33A A36U U53A U54A: 0.551.
The same measure for C22G C29G A36C G39C C46G G52A G67C: ≤ 0.5; for C22G A57C: 0.684; for C22G A57G: 0.676.
The same measure for C22G A42U G50U: 0.523; for C22A C62U: 0.935.
With C22G A57G A65G, the yeast fitness came to 0.624.
Turning to C22G A37C, the yeast fitness was found to be 0.721.
The value for C22A U28G U35A was 0.571; that for C22G C27G C33U G41A was 0.631.
The value for C22G A45C G52C A57U A69C was 0.619; that for C22G C27G U59C C62U U64C G68U was ≤ 0.5.
On to C22G C30G U59G, for which the yeast fitness was ≤ 0.5.
For C22A A42G C49U, the yeast fitness is ≤ 0.5.
Regarding C22A C29G C62A A69U, the yeast fitness is ≤ 0.5.
In the case of C22G C29A A42C, the yeast fitness was determined as 0.542.
The value for A21U U26G G50C was 0.586; that for C22A U35A A37G G58A was ≤ 0.5.
The value for C22A G23C C30U C66G was ≤ 0.5; that for C22A G25C C62A was 0.559; that for C22G C27U was 0.884.
In the case of C22G C27A, the yeast fitness amounted to 0.604.
The value for C22A C31U A45G was 0.667.
The same measure for C22G C27G C29G C34A A43U A69C: ≤ 0.5; for C22A C46U C49G: 0.527; for C22G C24G G50A A69C: 0.574.
The value for C22G C24G C29U C33U A37C G52A C61U was ≤ 0.5; that for C22G C24U G44A U53G was 0.521; that for C22G C29U A37U was 0.589.
Consider C22A C24G, for which the yeast fitness amounted to 0.507.
The same measure for C22A C27U A57U: ≤ 0.5.
As to C22G A43C A70U, the yeast fitness came out at 0.593.
The same measure for C22A U47A G56A C60U: ≤ 0.5; for C22A C31U G68C: 0.561.
The value for C22A C29U C49U was 0.622.
With C22A C24G G67C G68A, the yeast fitness is ≤ 0.5.
The value for A21U U26A U54A A70U was ≤ 0.5; that for C22A U47A C55A was ≤ 0.5; that for C22A U28A A40U C61A was ≤ 0.5.
Consider C22A U47A G48A, for which the yeast fitness was 0.505.
The value for C22G C30G was 0.591; that for C22G C30U was 0.817; that for C22G C30A was 0.65.
The same measure for C22A G41C U53C: 0.656.
The value for C22G C30G A45U was ≤ 0.5; that for C22A G48A C49U G50A G51C A70C was ≤ 0.5; that for C22A C27G A65U was ≤ 0.5.
Turning to C22A C33G A43C U64C, the yeast fitness came to 0.534.
As for A21U G56C U64C, the yeast fitness is ≤ 0.5.
As to C22A A36U, the yeast fitness amounted to 0.586.
The value for C22A C33G A37G was ≤ 0.5.
The same measure for C22G A43U: 0.952.
Turning to C22G A65U, the yeast fitness came to 1.03.
The same measure for C22G A65G: 0.932; for C22A G52C: 0.665.
The value for C22A G52A was 0.637; that for C22A C24A U26C U35C was ≤ 0.5; that for C22G C27G U47C U59C C62U G68U was ≤ 0.5.
The same measure for C22A C46G A70C: 0.57; for A21U U28C C31U: 0.637; for C22G C29G G56A: 0.575.
As to C22A U26C, the yeast fitness is 0.848.
Turning to A21U U54A A69U, the yeast fitness is ≤ 0.5.
As to C22G C27U G68A, the yeast fitness worked out at 0.623.
For C22A G25A G68A, the yeast fitness is 0.676.
The value for C22A U28A U47G was ≤ 0.5; that for A21U U26C was 0.657.
In the case of C22A C24U U28A A37G, the yeast fitness is ≤ 0.5.
The same measure for C22A C29U G56A C60G: ≤ 0.5; for C22A C66A G67A: ≤ 0.5; for C22A C34G: 0.686.
The same measure for C22A C34U: 0.761.
The value for C22A U47C C61G was ≤ 0.5.
Turning to C22A A42U C62U, the yeast fitness worked out at 0.549.
On to C22G A40G A70U, for which the yeast fitness is 0.609.
Take C22A G25C A40C: the yeast fitness is 0.59.
The value for C22A C29U C33G C46U C62U was ≤ 0.5; that for C22G C29G A36C G39C C46G G52A was ≤ 0.5.
The same measure for C22A C46A: 0.83.
The value for C22G A36U was 0.66; that for C22G A36G was 0.966; that for C22G A69C A70G was 0.632.
In the case of C22A U28A G39C, the yeast fitness is ≤ 0.5.
For A21U U32G C55A U59C, the yeast fitness is ≤ 0.5.
Turning to C22A C33A A36U, the yeast fitness is ≤ 0.5.
The same measure for C22A A40U A43C G48A A69U: ≤ 0.5; for C22G A43U U54C C62U: ≤ 0.5.
The same measure for A21U U32G U59C G68A: ≤ 0.5; for C22G C27G C29G C34A A43U A65U: ≤ 0.5.
A21U G63C: the yeast fitness was found to be 0.633.
The same measure for C22A G58A C60U: ≤ 0.5; for C22G C24U C29U C30G G63C: ≤ 0.5; for C22G A43U C62U: 0.56.
The same measure for C22A U26A C29G C34G A65G A69C: ≤ 0.5; for C22A C24G C60G C66G: 0.542.
The value for C22A U35A A70U was ≤ 0.5.
C22G C29A U53A: the yeast fitness is ≤ 0.5.
The value for C22G C29G A43G G63U was ≤ 0.5; that for C22G A43U U64C was 0.611.
The same measure for C22G A57U C66U: 0.524; for C22G C29G G51C: ≤ 0.5.
The same measure for C22G C29G G51A: 0.536.
With C22G C29A G58A C61G A70U, the yeast fitness was ≤ 0.5.
Take C22A C33G A43C C55A C62U: the yeast fitness is ≤ 0.5.
On to C22A U28A C30A, for which the yeast fitness is 0.72.
Consider C22G A36G A37C C46A C49G U64G, for which the yeast fitness is ≤ 0.5.
The value for C22A C33A was 0.718.
In the case of C22A C33G, the yeast fitness came to 0.701.
In the case of C22G A37G C60A A70G, the yeast fitness came to 0.501.
The same measure for C22A A37C G56C: ≤ 0.5.
The same measure for A21U U32G G51C A70G: ≤ 0.5; for C22G C27G C31G A37G C61G A69U: 0.758.
The same measure for C22A C29G C34G A42C C62G: ≤ 0.5; for C22G C27G C33U G39A G41A: ≤ 0.5; for C22A A42C: 0.635.
Regarding C22A A42U, the yeast fitness was 0.677.
Regarding C22A A42G, the yeast fitness was found to be 0.923.
The value for C22G C27A G63A was ≤ 0.5; that for C22A G67A was 0.888.
The same measure for C22A G67C: 0.701; for C22A C24U C30U C31G C66U: 0.615; for C22G C29G A69U: 0.626.
The value for C22A A43G G63U U64A was ≤ 0.5.
On to C22G A57U A65C C66G, for which the yeast fitness was ≤ 0.5.
